PMI activator – increases human mannose-6-phosphate isomerase activity; activation factor at 20 µM; purified human PMI, coupled resazurin fluorescence, 20 min; hits give high values; 1 = vehicle control, 0 substrate-free wells; P34949; 0.005% of 190,000 active;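 active = activation factor of 2 or more at 20 µM, relative to plate controls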
Target sequence (P34949 whole entry, looked up): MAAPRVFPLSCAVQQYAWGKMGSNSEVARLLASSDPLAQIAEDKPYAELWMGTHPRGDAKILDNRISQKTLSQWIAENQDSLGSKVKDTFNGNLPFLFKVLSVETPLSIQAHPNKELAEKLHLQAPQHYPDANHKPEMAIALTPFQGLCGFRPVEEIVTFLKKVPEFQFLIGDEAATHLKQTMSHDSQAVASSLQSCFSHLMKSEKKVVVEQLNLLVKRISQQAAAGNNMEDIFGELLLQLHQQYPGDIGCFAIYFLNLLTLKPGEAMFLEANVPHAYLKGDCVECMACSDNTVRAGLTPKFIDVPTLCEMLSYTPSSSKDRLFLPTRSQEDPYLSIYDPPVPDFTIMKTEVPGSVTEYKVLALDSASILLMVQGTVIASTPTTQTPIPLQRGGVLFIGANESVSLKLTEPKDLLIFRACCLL
WT yeast gro inh – growth inhibition of WT yeast, mitochondrial fusion screen | inhibition, % at 10 µM | mitochondrial fusion phenotypic screen, WT strain | 2.1% of 190,000 active | AID 1362; in the data active = inhibition above about 58%; tested in S. cerevisiae
Lmaj promast – Leishmania major promastigote growth inhibition; Leishmania major promastigotes, resazurin fluorescence viability; inhibition, % at 10 µM; 9% of 200,000 active; AID 1063; in the data active = inhibition above about 50%;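 note: promastigotes grown with compound for 44 hours at 28 °C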
Diaph act CS – activates diaphorase or chemically reduces, flagging diaphorase assay artifacts | Diaphorase/resazurin coupled assay, resorufin fluorescence, 16 min; hits give high values; 1 = vehicle wells, 0 = NADH-free wells | activation factor at 20 µM | 0.005% of 190,000 active;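 active = diaphorase activity raised at least twofold by the compound at 20 µM; inactive = activation factor below 2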
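Material: Purified diaphorase enzyme from Clostridium kluyveri | Buffer or medium: 50 mM HEPES pH 7.4 with 4.542 mM MgCl2, 0.005% Tween 20 | Times: 16 min enzyme reaction, ambient temperature | Signal: Red resorufin fluorescence at 544/590 nm excitation/emission | Measure: Increased resorufin signal from activators or reducing compounds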
PMI act hi M6P – increases human PMI activity with near-saturating mannose 6-phosphate | 0.34% of 190,000 active | coupled PMI enzyme assay, resazurin fluorescence, 20 min; hits give high values; 1 = untreated enzyme, 0 = substrate-free blank | P34949 | activation factor at 20 µM | AID 1216;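 active = activation factor of 2 or more at 20 µM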
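assay system = human phosphomannose isomerase with PGI, G6PDH, diaphorase coupling enzymes | quantity = 15 ng/mL PMI | incubation = enzyme reaction with compound 20 min at room temperature | medium = HEPES pH 7.4 buffer with MgCl2 and Tween-20 | compound dosing = one concentration, 20 µM, in 1% DMSO | measured by = Diaphorase-driven resazurin-to-resorufin fluorescence, excitation 544, emission 590 nm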
* hit, by the source's call; . = no result given. Shown are actives, neighbours in structure and some others; about 10% of the full set was active somewhere.

SMILES	PMI activator	WT yeast gro inh	Lmaj promast	Diaph act CS	PMI act hi M6P
O=C(Nc1ccc(Cl)cc1)N(CCCN1CCOCC1)Cc1cccs1	1	17	8	0.8	1
COc1ccc(Cn2c(=S)[nH]c3ccsc3c2=O)cc1	0.9	-1	28	0.6	0.8
COc1ccc(/C=N/Nc2nc(Nc3ccccc3)nc(N3CCCCC3)n2)cc1OC	1	26	98*	1	1
O=C(Nc1ccc(Cl)cc1)NC1CCCCC1Cc1ccco1 (centres undefined)	0.9	75*	5	0.9	0.9
Cc1sc(CO)c(Sc2ccccc2)c1C(=O)O	1.2	12	-7	0.9	1.1
O=C(N/N=C/c1ccccn1)c1cc([N+](=O)[O-])cc([N+](=O)[O-])c1	1	-7	89*	0.8	1
Cc1ccccc1-n1nc(C)c(N=O)c1N	1	-11	23	0.9	1
C=C(C)C1CC=C(C)/C(=N/NC(=O)COc2ccccc2Cl)C1 (centres undefined)	0.9	58*	50	0.7	0.9
Cn1c(-c2ccccc2)c(C(=O)CCl)c2ccccc21	1.4	10	98*	1	1.3
COC(=O)c1ccc(C)c(NS(=O)(=O)c2ccc(OC)cc2)c1	1	16	13	1	1
Oc1oc(-c2cccc3ccccc23)nc1C=NCc1ccccc1	.	-10	-6	.	.
COC(=O)[C@@]1(Cc2ccc(OC)cc2)[C@H]2c3cc(C(=O)N(C)C)n(CCSCCO)c3C[C@H]2CN1C(=O)c1ccccc1	1	23	65*	1	1
Cc1ccc(NC(=O)[C@@H](NC(=O)c2cccc(S(=O)(=O)N3CCOCC3)c2)C(C)C)cc1C	0.9	16	76*	0.8	0.9
Cc1ccc(-c2nnc(N3CCCCC3)c3ccccc23)cc1S(=O)(=O)NCC1CCCO1 (centres undefined)	0.9	-9	13	0.9	1
CCN(CC)C(=O)C1CCN(Cc2cn(C)nc2-c2ccc(Oc3ccccc3)cc2)CC1	1	-8	7	1.1	0.9
COc1ccc(/C=N/n2cc(-c3ccc(OC)cc3)nc2N)cc1	0.8	16	93*	0.9	0.8
C/C(=N/NS(=O)(=O)c1ccccc1)c1ccc(NC(=O)C2CC2)cc1	0.9	3	5	0.9	0.9
Clc1cccc2c1Sc1ccccc1CC2N1CCNCC1 (centres undefined)	1.1	84	100*	1.1	1.1
Cc1nc2cc(C(=O)OCC(=O)NC34CC5CC(CC(C5)C3)C4)ccc2n1-c1ccccc1	0.9	59*	-2	1	1
CCOC(=O)c1cnc2c(C)cccc2c1NCc1ccco1	0.8	18	56*	0.9	0.9
COc1cccc(CN2CCN(Cc3ccc(O)cc3)CC2CCO)c1 (centres undefined)	.	-7	69*	.	.
Brc1ccc(-c2cn3nc4c(nc3n2)CCCC4)cc1	1.5	3	42	0.9	1.9
Cc1ccc(NC(=O)C(=O)NCCOc2ccccc2Cl)cc1	1	2	-4	0.9	1
CCOc1cc(N2CCOCC2)c(OCC)cc1NC(=O)c1ccc(OCc2c(C)noc2C)c(OC)c1	0.8	5	3	0.8	0.8
CC(Sc1ccc2c(c1)OCCO2)C(=O)Nc1ccc2c(c1)OCO2 (centres undefined)	1	-6	-2	0.8	1
Cc1c(-c2cccc(Cl)c2)nc2ccccc2c1C(=O)OCC(=O)Nc1ccc2c(c1)OCO2	0.9	15	58*	0.8	0.9
C/C(=N\NC(=O)c1nn(C)cc1Br)c1cccc(NC(=O)c2ccncc2)c1	1.2	-3	63*	0.9	1.2
CC(NC(=S)NCCCN1CCOCC1)C12CC3CC(CC(C3)C1)C2 (centres undefined)	1	6	86*	0.9	1
COc1ccc(NC(=O)CN(C)CC(=O)Nc2cccc(S(=O)(=O)N(C)c3ccccc3)c2)cc1	0.8	-4	81*	0.8	0.9
C=CCN(CC=C)CCOc1ccc(OC(C)C)cc1	0.9	-2	21	0.8	0.9

High-throughput results (PubChem BioAssay)
